Published values of several laboratories.
Compare with care: the assays were run in different laboratories.
HTR2C: 5-hydroxytryptamine receptor 2C (HTR2C, Homo sapiens, UniProt P28335)
HTR2B: 5-hydroxytryptamine receptor 2B (HTR2B, Homo sapiens, UniProt P41595)
mraY: mraY (Staphylococcus aureus, UniProt Q2FZ93)

COc1cc2c3c(c1OC)-c1c(OC)ccc(N4CCOCC4)c1CC3N(C)CC2 (stereo not drawn) — inhibition (HTR2C; ligand displacement, radioligand; 10 µM): 50%
Cc1cc(F)cc2c(CCC(=O)N[C@@H]3C(=O)NC[C@H]3O)c(-c3ccc(F)cc3)[nH]c12 — inhibition (HTR2B; cell-free assay; 10 µM): 10%
COc1cc2c3c(c1OC)-c1c(OC)ccc(-c4ccc(C#N)cc4)c1CC3N(C)CC2 (stereo not drawn) — inhibition (HTR2B; ligand displacement, radioligand; 10 µM): 65%
C#Cc1cc(-c2cc(Nc3nc(N[C@@H](C)c4ccc(F)cn4)ncc3Cl)n[nH]2)ccc1C=O — inhibition (Serine/threonine-protein kinase SIK1 (SIK1, Homo sapiens, UniProt P57059); enzyme activity, inhibitor; 0.2 µM): 82.4%
CCCCCCC#Cc1cncc(-c2nnc(SCc3cc(C(F)(F)F)cc(C(F)(F)F)c3)n2CCCN)c1 — inhibition (mraY; cell-free assay, inhibitor; 250 µM): 53%
CCN1/C(=C/C(C)=O)Sc2ccc(F)cc21 — inhibition (Substance-P receptor (TACR1, Homo sapiens, UniProt P25103); ligand displacement, radioligand; 10 µM): 20.8%
CCCCCCC#Cc1cncc(-c2nnc(SCc3cc([N+](=O)[O-])cc([N+](=O)[O-])c3)n2CCCN)c1 — inhibition (mraY; cell-free assay, inhibitor; 250 µM): 100%
NC/C(=C\F)COc1cccc(Cn2c(=S)[nH]c(=O)c3[nH]cnc32)c1 — inhibition (HTR2B; ligand displacement, radioligand; 10 µM): < 50%
COc1cc2c3c(c1OC)-c1c(OC)ccc(NC(C)=O)c1CC3N(C)CC2 (stereo not drawn) — inhibition (HTR2C; ligand displacement, radioligand; 10 µM): 3%
CCCCCCC#Cc1cncc(-c2nnc(SCc3cc([N+](=O)[O-])cc([N+](=O)[O-])c3)n2CCO)c1 — inhibition (mraY; cell-free assay, inhibitor; 250 µM): 55%
CC[N+]1(C)CCc2cc(OC)c(OC)c3c2C1Cc1cccc(OC)c1-3 (stereo not drawn) — inhibition (HTR2C; ligand displacement, radioligand; 10 µM): -19%
CCCCCCC#Cc1cncc(-c2nnc(SCCCn3ccc(=O)[nH]c3=O)n2C)c1 — inhibition (mraY; enzyme activity, inhibitor; 100 µM): 7%
